Experimental data from ChEMBL document CHEMBL1275392, “Assessment of chemoselective neoglycosylation methods using chlorambucil as a model” (2010).

Experiments:
[1] = Growth inhibition of human p53 deficient H1299 cells after 7 days by celltiter-glo assay; format: functional; details: NCI-H1299, 168 h
Outline: (§1)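 Cells seeded at 500 per well in 384-well plates. Compounds came from 30 mM DMSO stocks, serially diluted and tested in quadruplicate. Incubation was 7 d at 37 °C under 5% CO2. Calcein AM (10 μM) and EthD-1 were added, followed by a fluorescence read. CellTiter-Glo lysis was then done for 10 min at room temperature, with a luminescence read. GI50 came from curve fitting.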

DU-145 = assay: Growth inhibition of human DU145 cells after 7 days by celltiter-glo assay; format: functional; details: DU-145, 168 h
A549 = assay: Growth inhibition of human A549 cells expressing p53 after 7 days by celltiter-glo assay; format: functional; details: A549, 168 h
HT-29 = assay: Growth inhibition of human HT-29 cells after 7 days by celltiter-glo assay; format: functional; details: HT-29, 168 h
[2] = Growth inhibition of human p53 deficient Hep3B cells after 7 days by celltiter-glo assay; format: functional, Hep 3B2; details: 168 h; outline: as §1
SF-268 [3] = assay: Growth inhibition of human SF268 cells after 7 days by celltiter-glo assay; format: functional; details: SF-268, 168 h
NCI-H460 = assay: Growth inhibition of human NCI-H460 cells after 7 days by celltiter-glo assay; format: functional; details: NCI-H460, 168 h
HCT-15 = assay: Growth inhibition of human HCT15 cells after 7 days by celltiter-glo assay; format: functional; details: HCT-15, 168 h
SK-OV-3 = assay: Growth inhibition of human SKOV3 cells after 7 days by celltiter-glo assay; format: functional; details: SK-OV-3, 168 h
MCF7 = assay: Growth inhibition of human MCF7 cells after 7 days by celltiter-glo assay; format: functional; details: MCF7, 168 h
SF-268 [4] = assay: Ratio of compound GI50 to chlorambucil GI50 for human SF268 cells; format: functional

SMILES	GI50 [1]	GI50 (DU-145)	GI50 (A549)	GI50 (HT-29)	GI50 [2]	GI50 (SF-268 [3])	GI50 (NCI-H460)	GI50 (HCT-15)	GI50 (SK-OV-3)	GI50 (MCF7)	RatioGI50 (SF-268 [4])
CON(CCCc1ccc(N(CCCl)CCCl)cc1)C1O[C@@H](C)[C@H](O)[C@@H](O)[C@H]1O (stereo partly specified)	3.7 µM	4.2 µM	2.5 µM	2.4 µM	2.6 µM	1.9 µM	5.3 µM	2 µM	2 µM	2.2 µM	
CON(CCCc1ccc(N(CCCl)CCCl)cc1)C1O[C@@H](CO)[C@H](O)[C@H](O)[C@H]1O (stereo partly specified)	1.3 µM	4.1 µM	3.1 µM	2.1 µM	2 µM	2.3 µM	7.9 µM	1.4 µM	2.5 µM	7.9 µM	
CON(CCCc1ccc(N(CCCl)CCCl)cc1)[C@H]1O[C@H](COCc2ccccc2)[C@@H](OCc2ccccc2)[C@@H]1OCc1ccccc1	> 100 µM	> 100 µM	> 100 µM	47 µM	> 100 µM	80 µM	> 100 µM	64 µM	> 100 µM	82 µM	
O=C(CCCc1ccc(N(CCCl)CCCl)cc1)N/N=C/[C@@H](O)[C@H](O)CO	2.6 µM	9.5 µM	7.5 µM	4.8 µM	4.1 µM	2.6 µM	10.8 µM	7.3 µM	6.2 µM	4.2 µM	
CON(CCCc1ccc(N(CCCl)CCCl)cc1)C1O[C@H](CN)[C@@H](O)[C@H](O)[C@H]1O (stereo partly specified)	1.1 µM	2.8 µM	3.7 µM	2.5 µM	3.5 µM	2.2 µM	5 µM	1.3 µM	2.2 µM	3.7 µM	
CON(CCCc1ccc(N(CCCl)CCCl)cc1)C1O[C@H](CO)[C@@H](O[C@@H]2O[C@H](CO)[C@H](O)[C@H](O)[C@H]2O)[C@H](O)[C@@H]1O (stereo partly specified)	24 µM	43 µM	56 µM	34 µM	38 µM	19.1 µM	57.7 µM	31 µM	35 µM	26 µM	
O[C@@H]1[C@H](O)COC(N(O)CCCc2ccc(N(CCCl)CCCl)cc2)[C@@H]1O (stereo partly specified)	1.6 µM	> 5 µM	0.84 µM	0.9 µM	> 5 µM	1.5 µM	1.04 µM	0.87 µM	0.89 µM	3.2 µM	
CON(CCCc1ccc(N(CCCl)CCCl)cc1)C1OC[C@H](O)[C@H](O)[C@H]1O (stereo partly specified)	0.84 µM	3.6 µM	2.3 µM	1.9 µM	1.9 µM	1.9 µM	6.1 µM	1 µM	2.2 µM	5.4 µM	
C=CCOC(=O)NC[C@H]1O[C@@H](N(CCCc2ccc(N(CCCl)CCCl)cc2)OC)[C@H](O)[C@@H](O)[C@@H]1O	2.1 µM	6.2 µM	4.5 µM	2.8 µM	4.6 µM	3.1 µM	11 µM	2.1 µM	2.9 µM	7.4 µM	
CON(CCCc1ccc(N(CCCl)CCCl)cc1)[C@@H]1O[C@H]2[C@H](OC(=O)[C@H]2O)[C@H]1O	0.4 µM	1.9 µM	3.7 µM	3.6 µM	1.3 µM	0.46 µM	3.8 µM	0.99 µM	5.2 µM	1.1 µM	12
